Reference: article PMC2921709 (ChemMedChem, 2010)
Where two headings read alike, the source gives them in different places.

Assays:
[1] = system: HT-29; experiment: MTT growth inhibition, HT-29 colon adenocarcinoma cells; assay type: cell-based, human; conditions: read-out: GI50 HT-29
Summary of the method: (§1)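 Cells seeded at 8 × 10^3 per well in 96-well plates and held 18 h at 37 °C, 5% CO2. Medium then replaced with test compound in complete medium at various concentrations for 72 h continuous exposure. Viability read by MTT. GI50 is the concentration giving 50% proliferation inhibition, from dose–response curves; mean ± SE of ≥3 independent experiments. Media: leukemia lines in RPMI-1640; solid-tumour lines in DMEM with penicillin G 115 U mL−1, streptomycin and 10% FBS.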

[2] = system: ARO; experiment: MTT growth inhibition, ARO anaplastic thyroid cells; assay type: cell-based, human; conditions: read-out: GI50 ARO
Summary of the method: as §1

[3] = system: Hep G2; experiment: MTT growth inhibition, HepG2 hepatoma cells; assay type: cell-based, human; conditions: read-out: GI50 Hep G2
Summary of the method: as §1

[4] = system: IGROV; experiment: MTT growth inhibition, IGROV ovarian cancer cells; assay type: cell-based, human; conditions: read-out: GI50 IGROV
Summary of the method: as §1

[5] = system: MCF-7; experiment: MTT growth inhibition, MCF-7 breast adenocarcinoma cells; assay type: cell-based, human; conditions: read-out: GI50 MCF-7
Summary of the method: as §1

[6] = system: HeLa; experiment: MTT growth inhibition, HeLa cervix carcinoma cells; assay type: cell-based, human; conditions: read-out: GI50 HeLa
Summary of the method: as §1

[7] = system: HL-60; experiment: MTT growth inhibition, HL-60 promyelocytic leukemia cells; assay type: cell-based, human; conditions: read-out: GI50 HL-60
Summary of the method: as §1

[8] = system: ML2; experiment: MTT growth inhibition, ML-2 myeloid leukemia cells; assay type: cell-based, human; conditions: read-out: GI50 ML2
Summary of the method: as §1

[9] = system: K562; experiment: MTT growth inhibition, K562 chronic myelogenous leukemia cells; assay type: cell-based, human; conditions: read-out: GI50 K562
Summary of the method: as §1

[10] = system: RS 4;11; experiment: MTT growth inhibition, RS 4; assay type: cell-based, human; conditions: read-out: GI50 RS 4;11
Summary of the method: as §1

[11] = system: Jurkat; experiment: MTT growth inhibition, Jurkat T-leukemia cells; assay type: cell-based, human; conditions: read-out: GI50 Jurkat
Summary of the method: as §1

[12] = system: Bovine brain tubulin; experiment: Inhibition of tubulin polymerization; assay type: biochemical; conditions: for IC50: read-out: Tubulin Assembly IC50, tubulin 10 μM, 20 min incubation, ± SD
[13] = system: leukemia cells; experiment: MTT growth inhibition, leukemia cell lines; assay type: cell-based, human; conditions: 72 h, MTT
Summary of the method: as §1

[14] = system: Jurkat cells; experiment: Flow cytometric cell-cycle analysis; assay type: cell-based, human; conditions: 24 h treatment
Summary of the method: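 Jurkat cells in exponential growth, 5 × 10^5 per sample, exposed to test compound at various concentrations for 24 h. Cells fixed in ice-cold 70% ethanol, treated with lysis buffer containing RNase A and 0.1% Triton X-100, then stained with PI. DNA content measured by flow cytometry and phases assigned from DNA histograms. Mean ± SEM of two independent experiments.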

[15] = system: Jurkat cells; experiment: Annexin V-FITC/PI apoptosis assay; assay type: cell-based, human; conditions: 24 h treatment
Summary of the method: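 Jurkat cells exposed to test compound at various concentrations for 24 or 48 h, then harvested. Co-labelled with annexin V–FITC and PI and analysed by flow cytometry (excitation 488 nm; emission 525 and 585 nm). Reported as mean percentage of annexin-V-positive cells ± SEM, three independent experiments.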

[16] = system: panel of human tumor cell lines; experiment: MTT growth inhibition, whole panel of human tumor cell lines; assay type: cell-based; conditions: 72 h, read-out: GI50, all cell lines tested
Summary of the method: as §1

[17] = system: Bovine brain tubulin (colchicine site); experiment: Inhibition of [3H]colchicine binding to tubulin; conditions: tubulin 1 μM, [3H]colchicine 5 μM; for Colchicine Binding Inhibition [%], 1 μM: compound 1 μM; for Colchicine Binding Inhibition [%], 5 μM: compound 5 μM
[18] = Homo sapiens, Thyroid cell, 72 h

| SMILES | GI50 ([1]; 72 h exposure, MTT, mean ± SE) [nM] | GI50 ([2]; 72 h exposure, MTT, mean ± SE) [nM] | GI50 ([3]; 72 h exposure, MTT, mean ± SE) [nM] | GI50 ([4]; 72 h exposure, MTT, mean ± SE) [nM] | GI50 ([5]; 72 h exposure, MTT, mean ± SE) [nM] | GI50 ([6]; 72 h exposure, MTT, mean ± SE) [nM] | GI50 ([7]; 72 h exposure, MTT, mean ± SE) [nM] | GI50 ([8]; 72 h exposure, MTT, mean ± SE) [nM] | GI50 ([9]; 72 h exposure, MTT, mean ± SE) [nM] | GI50 ([10]; 72 h exposure, MTT, mean ± SE) [nM] | GI50 ([11]; 72 h exposure, MTT, mean ± SE) [nM] | IC50 [12] [nM] | GI50 ([1]; Homo sapiens, HT-29, 72 h) [nM] | GI50 [2, 18] [nM] | GI50 ([3]; Homo sapiens, HepG2, 72 h) [nM] | GI50 ([6]; Homo sapiens, HeLa, 72 h) [nM] | GI50 ([7]; Homo sapiens, HL-60, 72 h) [nM] | GI50 ([8]; Homo sapiens, ML-2, 72 h) [nM] | GI50 ([9]; Homo sapiens, K562, 72 h) [nM] | Colchicine Binding Inhibition [%], 5 μM [17] [%] | other results |
| --- | --- | --- | --- | --- | --- | --- | --- | --- | --- | --- | --- | --- | --- | --- | --- | --- | --- | --- | --- | --- | --- |
| CCn1cc(C(N)=O)c2c3c(=O)cc(-c4ccccc4)[nH]c3ccc21 [Compound 22, 3-Ethyl-9-oxo-7-phenyl-6,9-dihydro-3H-pyrrolo[3,2-f]quinoline-1-caboxamide] | > 50000 | > 50000 | > 50000 | > 50000 | > 50000 | > 50000 | 320 ± 30 | 90 ± 20 | 1700 ± 500 | 30 ± 2 | 50 ± 6 | > 40000 | – | – | – | – | – | – | – | – | inhibition of tubulin assembly at the highest concentration ([12]; compound 40 μM): less than 50%; activity in the leukemia lines (concentration level, in words) [13]: sub-micromolar; effect on cell-cycle progression (G2/M arrest, in words) [14]: only induced G2/M arrest at yet higher concentrations; induction of apoptotic (annexin-V-positive) cells, in words [15]: lower efficacy |
| O=c1c(-c2ccccc2)c[nH]c2ccc3[nH]ccc3c12 [Compound 33, 8-Phenyl-3H-pyrrolo[3,2-f]quinolin-9(6H)-one] | – | – | – | – | – | – | – | – | – | – | – | – | > 50000 | > 50000 | > 50000 | > 50000 | > 50000 | > 50000 | > 50000 | – | GI50 [16]: > 50000 nM |
| COc1ccc(/C=C\c2cc(OC)c(OC)c(OC)c2)cc1O [CA-4, combretastatin A-4, reference compound] | – | – | – | – | – | – | – | – | – | – | – | – | – | – | – | – | – | – | – | 98 ± 0.3 | Colchicine Binding Inhibition [%], 1 μM [17]: 84 ± 3% |
| CCn1ccc2c3c(=O)c(-c4cccc(OC)c4)c[nH]c3ccc21 [Compound 36, 3-Ethyl-8-(3-methoxyphenyl)-3H-pyrrolo[3,2-f]quinolin-9(6H)-one] | – | – | – | – | – | – | – | – | – | – | – | – | > 50000 | > 50000 | > 50000 | > 50000 | > 50000 | > 50000 | > 50000 | – | – |
| CCn1ccc2c3c(=O)cc(-c4ccccc4)[nH]c3ccc21 [Compound 38, 3-ethyl-7-PPyQ, reference compound] | 30 ± 10 | 30 ± 10 | 50 ± 10 | 60 ± 10 | 40 ± 10 | 10 ± 8 | 0.5 ± 0.02 | 1 ± 0.3 | 1 ± 0.1 | 2 ± 0.3 | 0.5 ± 0.02 | 570 ± 20 | – | – | – | – | – | – | – | 73 ± 0.7 | Colchicine Binding Inhibition [%], 1 μM [17]: 34 ± 2% |
| CCn1ccc2c3c(=O)cc(-c4cccnc4)[nH]c3ccc21 [Compound 13, 3-Ethyl-7-(pyridin-3-yl)-3H-pyrrolo[3,2-f]quinolin-9(6H)-one] | – | – | – | – | – | – | – | – | – | – | – | 2400 ± 400 | 850 ± 140 | 450 ± 70 | 500 ± 50 | 400 ± 50 | 30 ± 2 | 300 ± 40 | 240 ± 30 | 23 ± 6 | GI50 ([4]; Homo sapiens, IGROV, 72 h): 650 ± 150 nM; GI50 ([5]; Homo sapiens, MCF7, 72 h): 850 ± 150 nM; GI50 ([10]; Homo sapiens, RS4-11, 72 h): 40 ± 7 nM; GI50 ([11]; Homo sapiens, Jurkat, 72 h): 50 ± 4 nM; Colchicine Binding Inhibition [%], 50 μM ([17]; compound 50 μM): 65 ± 0.3%; effect on cell-cycle progression (G2/M arrest, in words) [14]: only induced G2/M arrest at yet higher concentrations; induction of apoptotic (annexin-V-positive) cells, in words [15]: lower efficacy |
